EBI2 block – EBI2 (human) antagonism. inhibition, % at 5 µM. P32249. 360,000 tested, 0.81% active. AID 651636. EBI2 beta-arrestin recruitment, luminescence, 7a,25-OHC stimulated; in the data active means inhibition above about 38%;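 further: enzyme fragment complementation signal reports receptor beta-arrestin coupling in cells; 0% = agonist plus DMSO wells and 100% = wells without agonist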
HTR2A ag – mouse HTR2A agonism via beta-arrestin recruitment; P35363; CHO-K1 mHTR2A beta-arrestin complementation, luminescence; percent of 30 µM serotonin response; activation, % at 7.6 µM; 360,000 tested, 0.66% active; AID 624169;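 active means activation above a run cutoff, the mean activation of all tested compounds plus 3 SD, cut at about 14% in these data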;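 further: 0% = plate median of compound wells and 100% = 30 µM serotonin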
Target sequence (P35363 whole entry, looked up): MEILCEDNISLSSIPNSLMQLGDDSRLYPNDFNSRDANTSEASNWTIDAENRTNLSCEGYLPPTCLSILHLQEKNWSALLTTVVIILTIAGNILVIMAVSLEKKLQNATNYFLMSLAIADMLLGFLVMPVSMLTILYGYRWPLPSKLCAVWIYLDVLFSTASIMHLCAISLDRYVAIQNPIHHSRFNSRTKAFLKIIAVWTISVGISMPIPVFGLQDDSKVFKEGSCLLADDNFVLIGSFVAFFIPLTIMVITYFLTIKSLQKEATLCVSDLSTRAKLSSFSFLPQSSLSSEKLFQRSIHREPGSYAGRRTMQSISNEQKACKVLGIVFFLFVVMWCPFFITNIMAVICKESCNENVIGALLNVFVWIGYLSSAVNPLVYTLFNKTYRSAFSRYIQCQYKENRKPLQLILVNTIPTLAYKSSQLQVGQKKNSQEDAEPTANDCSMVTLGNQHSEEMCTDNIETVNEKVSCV
CCR6 antagonist – CCR6 (human) receptor antagonism; CHO-K1 CCR6 PathHunter beta-arrestin, luminescence, CCL20-stimulated; P51684; 340,000 tested, 0.49% active; inhibition, % at 20 µM;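 active means compounds whose inhibition of the agonist-driven luminescence signal at 20 µM reaches about 50%, limit read from the data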;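 further: cells stimulated with CCL20 at 14 nM final; plate controls were DMSO with CCL20 for no effect and DMSO without agonist for full effect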
APJ ag – activates the human apelin receptor APJ; P35414; CHO-K1 APJ PathHunter beta-arrestin, luminescence; 0% DMSO wells, 100% apelin; activation, % at 20 µM; 330,000 tested, 0.11% active; AID 2520;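 active means activation more than six SD over the plate average, tested at 20 µM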;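 further: 0% = DMSO alone and 100% = apelin-13 at 10 nM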
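Test system – PathHunter CHO-K1 APJ (AGTRL-1) beta-arrestin reporter cells · Input – 1000 cells/well · Compound – single test compound dose, 20 µM final, 1% DMSO · Times – compound stimulation 90 min at 25 °C, detection 60 min · Technique – beta-gal luminescence · Read-out basis – APJ–arrestin association signal · Control set – negative DMSO alone, positive Apelin-13 at 10 nM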
APJ antagonist – blocks the human apelin receptor APJ; P35414; CHO-K1 APJ beta-arrestin complementation, luminescence; AID 2521; inhibition, % at 20 µM; 330,000 tested, 0.32% active;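 active means inhibition above about 40% at 20 µM, limit read from the data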;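 further: cells challenged with 10 nM apelin-13 agonist together with compound; plate controls were apelin-13 plus DMSO wells for no effect and DMSO wells lacking apelin-13 for full effect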
CXCR6 block – CXCR6 (human) receptor inhibition; AID 602244; CHO-K1 PathHunter CXCR6 beta-arrestin, luminescence; inhibition, % at 20 µM; 360,000 tested, 0.36% active; in the data active means inhibition above about 34%, passing the limit was not always enough;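 further: antagonist mode with CXCL16 agonist at 10 nM final; 0% = 10 nM CXCL16 with DMSO and 100% = unstimulated wells without agonist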
MOR ag counter – counter-screen for mouse HTR2A agonists: human mu opioid receptor agonists; shares compounds with HTR2A ag; U2OS OPRM1 beta-arrestin PathHunter, luminescence; DMSO 0%, DAMGO 9.3 µM 100%; activation, % at 9.3 µM; 2,300 tested, 5.3% active;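 active means mean activation above the mean of DMSO-only wells plus 3 SD, cut at about 0.5% in these data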
m5-HT2A ag conf – mouse HTR2A agonism confirmed | shares compounds with HTR2A ag | CHO-K1 PathHunter beta-arrestin recruitment, luminescence; DMSO 0%, 30 µM serotonin 100% | activation, % at 7.6 µM | 2,300 tested, 19% active | AID 624381;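 active means mean activation across triplicates above the hit threshold derived in the original primary screen, cut at about 15% in these data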
* hit, by the source's call; · = no result shown. An excerpt weighted towards active compounds, which were near 2.1% of everything screened.

SMILES	EBI2 block	HTR2A ag	CCR6 antagonist	APJ ag	APJ antagonist	CXCR6 block	MOR ag counter	m5-HT2A ag conf
COc1ccc(CCNc2cc(C)nc3c(-c4ccc(Cl)cc4)cnn23)cc1OC	19	-1	-1	-2	0	3	·	·
CC1CC(C)CN(C(=S)Nc2ccc(OC(F)F)cc2)C1 (stereo unspecified)	19	1	-9	1	9	0	·	·
Cc1cccc(C(=O)N2CCN(Cc3ccc4c(c3)OCO4)CC2)c1	6	15*	-3	0	6	-10	0	7
O=C1NC[C@H](Cc2ccccc2)N(C[C@H]2CCCN2C[C@H](Cc2ccc(O)cc2)N2C[C@H](Cc3ccc(O)cc3)N(CC3CCCCCC3)C(=O)C2=O)C1=O	5	26*	14	·	·	11	-1	73*
CC(=O)Nc1c(-c2ccc3ccccc3c2)nc2ccccn12	7	3	7	1	2	-2	·	·
Cc1c(C(=O)NCc2cccc(C(F)(F)F)c2)sc(=O)n1Cc1ccccc1F	6	25*	·	·	·	-2	0	-7
O=S(=O)(N1CCCCC1)N1CCCN(S(=O)(=O)N2CCCCC2)CC1	-14	15*	5	-3	15	4	-1	-3
CC1CCN(CCc2nc3cc(NS(=O)(=O)c4ccc(F)cc4)ccc3n2C)CC1	6	-3	21	-3	4	7	·	·
CN(C)/C(=N\S(=O)(=O)c1ccccc1)c1ccccc1	-2	-2	3	3	-22	2	·	·
C=CCn1c(SCc2nc3ccccc3[nH]2)nnc1-c1ccccn1	1	19*	-9	-1	-1	0	-1	-4
O=C1NC[C@@H](Cc2cccc3ccccc23)N(CC2(c3ccccc3)CC2)C1=O	1	16*	-3	2	6	1	-1	-2
CCOc1ccc(CCNC(=O)c2cc(=O)[nH]c3ccc(S(=O)(=O)N(CC)CC)cc23)cc1OCC	-5	17*	15	-4	-8	-4	0	0
Cc1cccc(S(=O)(=O)c2c(N)n(/N=C/c3cccnc3)c3nc4ccccc4nc23)c1	39	7	-1	5	-3	3	·	·
CCN(CC(=O)Nc1ccccc1OC)C(=O)c1ccc(NC(=O)c2cccs2)cc1	6	-3	2	0	1	2	·	·
CCN(CC(=O)NCc1ccc(F)cc1)C(=O)c1cccnc1SC	4	15*	11	0	29	-3	-1	-6
CCOc1cc(CN2CCN(c3ncccn3)CC2)ccc1OC	-3	22*	10	-3	17	5	-1	50*
O=C(c1cc2c(s1)-c1ccccc1OC2)N1CCc2ccccc2C1	5	-1	9	-2	6	0	·	·
CC(C)C(=O)N1CCCC1(C)C(=O)NCc1ccccn1 (stereo unspecified)	-9	-1	·	·	·	-8	·	·
CCC(=O)Nc1ccc(NC(=O)CSc2nnc(-c3ccco3)n2CC)cc1	-10	1	8	0	-8	-7	·	·
COc1ccc(/C=N/NC(=O)CCc2nc3ccccc3[nH]2)cc1	-3	16*	-2	2	-16	-2	-1	-2
CCN(CC)CCn1c(NC(=O)c2ccc(Cl)cc2)nc2ccccc21	6	18*	7	-4	-4	7	·	12
O=C1c2cc(N3CCCC3)c([N+](=O)[O-])cc2C(=O)N1c1ccccc1	-11	1	20	-2	-3	-7	·	·
CCc1ccccc1Nc1ccc(C(=O)O)cc1N	-11	-3	16	1	-19	-1	·	·
COc1cc(-c2cc(C(=O)Nc3ccncc3)c3ccccc3n2)cc(OC)c1OC	-29	6	-3	5	-19	-6	·	·
COc1ccc(NC(=O)N2CCC(C(=O)c3ccc4c(c3)OCCO4)CC2)cc1	34	17*	8	-1	-14	1	-1	-4
SMILES	EBI2 block	HTR2A ag	CCR6 antagonist	APJ ag	APJ antagonist	CXCR6 block	MOR ag counter	m5-HT2A ag conf
C#CCOC(=O)CCCC(=O)Nc1ccccc1OC	-1	18*	-4	0	-3	2	0	0
CCN1CCN(c2cc(C)c3cc(NC(=O)CCC(=O)Nc4ccc(OC)c(OC)c4)ccc3n2)CC1	-2	-1	12	-2	11	0	·	·
CC(C)[C@H](NC(=O)c1ccccc1F)C(=O)NCCc1ccccc1	-3	4	7	0	-12	6	·	·
Brc1ccc(NCc2cccc3ccccc23)nc1	-1	-3	15	-5	-12	-3	·	·
CCOc1cc(C2C(C(C)=O)=C(C)Nc3ncnn32)ccc1O (stereo unspecified)	-2	15*	10	-2	7	6	-1	-3
Cc1ccc2c(=O)[nH]c(Cc3ccccc3C(=O)O)nc2c1	-16	15*	-5	-2	5	-9	0	10
O=C(Nc1ccccc1)Nc1ccc2ccccc2n1	21	16*	-11	0	22	-5	0	-4
CCOC(=O)c1ccc(NC(=O)c2sc3nc(N4CCOCC4)c4c(c3c2N)CCCC4)cc1	11	18*	3	-2	2	-1	0	-3
CCS(=O)(=O)n1c(Cc2cccs2)nc2ccccc21	4	-2	1	3	12	-3	·	·
O=C(NCC1CCCO1)NC1CCCCC1 (stereo unspecified)	2	17*	-5	-1	16	2	-1	-4
COc1ccc(-c2csc(C3=C(O)CN(Cc4ccc(Cl)cc4)C3=N)n2)cc1OC	13	53*	-17	7	1	-5	1.7*	29*
CN(C)CCCn1c(NC(=O)C2CCCCC2)nc2ccccc21	-7	20*	17	-2	-15	4	-1	4
CCCN(CCC)CCNC(=O)c1cc2c(-c3ccc(Cl)cc3)nn(C)c2s1	-3	30*	12	2	-1	-6	0	51*
O=C(N/N=C/c1ccccc1Cl)C1CC1	2	15*	8	3	-1	-4	0	-5
CC(C)c1ccc(N2C(=O)CC(Sc3ncn[nH]3)C2=O)cc1 (stereo unspecified)	-17	3	0	4	13	-3	·	·
CN(C)S(=O)(=O)Oc1ccccc1C(=O)Nc1ccc(F)cc1F	-4	0	14	-1	16	8	·	·
